Experimental data as given in paper PMC8448912 (ChemMedChem, 2021).

Legend:
Format in all cases: cell-based
[1] = system: MRC-5 (Normal lung); test: MTT antiproliferative assay, 72 h; details: Homo sapiens, MRC5, 72 h, read-out: IC50 values
[2] = system: MDA-MB-231 (Breast); test: MTT antiproliferative assay, 72 h; details: Homo sapiens, MDA-MB-231, 72 h, read-out: IC50 values
Outline: (§1)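 Human cancer cell lines (breast MDA-MB-231 and MCF-7, ovarian A2780, colorectal Caco-2 and HT-29) exposed to test compound for 72 h. Growth measured by MTT assay. IC50 values reported as mean ± SDM, n = 3.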

[3] = system: panel of breast, ovarian and colorectal cancer cells; test: antiproliferative activity in the panel of cell lines; details: read-out: IC50 values in this screen
Outline: as §1

[4] = system: HT-29 (Colon); test: MTT antiproliferative assay, 72 h; details: Homo sapiens, HT-29, 72 h, read-out: IC50 values
Outline: as §1

[5] = system: MCF-7 (Breast); test: MTT antiproliferative assay, 72 h; details: Homo sapiens, MCF7, 72 h, read-out: IC50 values
Outline: as §1

[6] = system: Caco-2 (Colon); test: MTT antiproliferative assay, 72 h; details: Homo sapiens, Caco-2, 72 h, read-out: IC50 values
Outline: as §1

[7] = system: A2780 (Ovary); test: MTT antiproliferative assay, 72 h; details: Homo sapiens, A2780, 72 h, read-out: IC50 values
Outline: as §1

IC50 [2]: 5.8 ± 0.4 µM
IC50 [3]: 2 to 20 µM
IC50 [4]: 2400 ± 100 nM
IC50 [5]: 21 ± 2 µM
IC50 [6]: 3.7 ± 0.3 µM
IC50 [7]: 3.83 ± 0.02 µM
Structure (SMILES): CC(=O)N(O)CCCCCNC(=O)CCC(=O)N(O)CCCCCNC(=O)CCC(=O)N(O)CCCCCN [DFO, desferrioxamine]
IC50 [1]: 9 ± 1 µM
